Measurements of several laboratories.
Compare with care: the assays were run in different laboratories.
Target: Carbonic anhydrase 2 (CA2, Homo sapiens, UniProt P00918)
Observed: enzyme activity
Mode: inhibitor

Compound | technique | Ki [nM]
O=C(O)COCCN1CCN(C(c2ccccc2)c2ccc(Cl)cc2)CC1 (centres unmarked) | absorbance | 9590
CC1(C(=O)Nc2nnc(S(N)(=O)=O)s2)CCC1 | stopped-flow | 29.6
OC1CCN(c2ccc(/C=N/NC(=S)Nc3ccc(Br)cc3)cc2)CC1 | – | 334
Cc1cc(=O)oc2cc(OCCCCSC#N)ccc12 | stopped-flow | > 100000
Nc1ccc(S(=O)(=O)c2ccc(N)cc2)cc1 | absorbance | 9480
COc1ccc(NC(=S)N/N=C/c2ccc(N3CCC(O)CC3)cc2)cc1 | – | 603
CC1CCCC(C(=O)Nc2nnc(S(N)(=O)=O)s2)C1 (centres unmarked) | stopped-flow | 31.5
N#CSCCCCOc1ccc2c(-c3ccccc3)cc(=O)oc2c1 | stopped-flow | > 100000
NS(=O)(=O)c1nnc(NC(=O)C(F)CC2CCCCC2)s1 (centres unmarked) | stopped-flow | 4.9
Cc1ccc(CNC(=S)N/N=C/c2ccc(N3CCC(O)CC3)cc2)cc1 | – | 778
NS(=O)(=O)c1nnc(NC(=O)CN2CC3CCC2CC3)s1 | stopped-flow | 43.7
Cc1cncc(CN2CCC(=C3c4ccc(Cl)cc4CCc4cccnc43)CC2)c1 | absorbance | 9180
NS(=O)(=O)c1nnc(NC(=O)C2CCC3(CCC3)CC2)s1 | stopped-flow | 21.7
OC1CCN(c2ccc(/C=N/NC(=S)NC3CCCCC3)cc2)CC1 | – | 482
Cn1cnc([N+](=O)[O-])c1Sc1ncnc2nc[nH]c12 | absorbance | 13000
NS(=O)(=O)c1nnc(NC(=O)C2CCC3(CCCCC3)CC2)s1 | stopped-flow | 32.6
CN(C)CCC(c1ccccc1)c1ccccn1 (centres unmarked) | absorbance | 14000
OC1CCN(c2ccc(/C=N/NC(=S)Nc3ccc(Cl)cc3)cc2)CC1 | – | 401
CCOCCn1c(C2CCN(CCc3ccc(C(C)(C)C(=O)O)cc3)CC2)nc2ccccc21 | absorbance | 8440
OC1CCN(c2ccc(/C=N/NC(=S)NCc3ccc(Cl)cc3)cc2)CC1 | – | 378
